ChEMBL document CHEMBL1153841, “The antifungal polyketide ambruticin targets the HOG pathway” (2007)
Values after ≈ are worked out from the molar mass of the structure shown. Active and inactive are the calls of the source. The rule behind the calls is not given here.

Experiments:
Saccharomyces cerevisiae [1] = assay: Elevation of Hog1 phosphorylation Saccharomyces cerevisiae ATCC 201388 carrying pYES2-HIK1 at 25 ppm after 4 hrs in SD/-Ura medium by Western blot analysis; assay type: functional, organism-based
Method in brief: (§1)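 Overnight cultures in SD/−Ura resuspended in fresh SD/−Ura and grown 4 h, then exposed 10 min to compound (25 ppm), 0.5 M NaCl, or left untreated. Soluble protein from cell extracts Western blotted with anti-p38 antibody against doubly phosphorylated T180/Y182 (phospho-Hog1) and anti-C-terminal Hog1 antibody (total Hog1). Detection by HRP-conjugated secondary antibody with ECL Plus.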

Saccharomyces cerevisiae [2] = assay: Elevation of Hog1 phosphorylation Saccharomyces cerevisiae ATCC 201388 carrying pYES2 at 25 ppm after 4 hrs in SD/-Ura medium by Western blot analysis; assay type: functional, organism-based; method in brief: as §1
Saccharomyces cerevisiae [3] = assay: Elevation of Hog1 phosphorylation Saccharomyces cerevisiae ATCC 201388 carrying deltahog1 gene at 25 ppm after 4 hrs in SD/-Ura medium by Western blot analysis; assay type: functional, organism-based; method in brief: as §1
Saccharomyces cerevisiae [4] = assay: Antifungal activity against Saccharomyces cerevisiae ATCC 201388 carrying pYES2 in SD/-Ura medium after 48 hrs by CLSI susceptibility test; assay type: functional; conditions: ATCC 201388, 48 h
Method in brief: (§2)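 Broth MIC following CLSI M27, except that inoculum prep and test medium used SD/−Ura in place of RPMI. Read at 48 h. MIC-0 is the concentration giving 90% growth reduction versus the untreated control.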

Saccharomyces cerevisiae [5] = assay: Antifungal activity against Saccharomyces cerevisiae ATCC 201388 carrying pYES2-hik1-D1153E in SD/-Ura medium after 48 hrs by CLSI susceptibility test; assay type: functional; conditions: ATCC 201388, 48 h; method in brief: as §2
Saccharomyces cerevisiae [6] = assay: Antifungal activity against Saccharomyces cerevisiae ATCC 201388 carrying pYES2-HIK1 in SD/-Ura medium after 48 hrs by CLSI susceptibility test; assay type: functional; conditions: ATCC 201388, 48 h; method in brief: as §2
Saccharomyces cerevisiae [7] = assay: Antifungal activity against Saccharomyces cerevisiae ATCC 201388 carrying pYES2-hik1-D1153E in SG/-Ura medium after 48 hrs by CLSI susceptibility test; assay type: functional; conditions: ATCC 201388, 48 h
Method in brief: (§3)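 CLSI M27 broth MIC, modified so that SG/−Ura served as both inoculum-preparation and test medium in place of RPMI. Uracil is omitted to select for plasmid maintenance. Read after 48 h of incubation. MIC-0 is the concentration causing 90% reduction in growth relative to the untreated control.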

Saccharomyces cerevisiae [8] = assay: Antifungal activity against Saccharomyces cerevisiae ATCC 201388 carrying pYES2-hik1-H736V in SG/-Ura medium after 48 hrs by CLSI susceptibility test; assay type: functional; conditions: ATCC 201388, 48 h; method in brief: as §3
Saccharomyces cerevisiae [9] = assay: Antifungal activity against Saccharomyces cerevisiae ATCC 201388 carrying pYES2 in SG/-Ura medium after 48 hrs by CLSI susceptibility test; assay type: functional; conditions: ATCC 201388, 48 h; method in brief: as §3
Saccharomyces cerevisiae [10] = assay: Antifungal activity against Saccharomyces cerevisiae ATCC 201388 carrying pYES2-hik1-H736V in SD/-Ura medium after 48 hrs by CLSI susceptibility test; assay type: functional; conditions: ATCC 201388, 48 h; method in brief: as §2
Saccharomyces cerevisiae [11] = assay: Antifungal activity against Saccharomyces cerevisiae ATCC 201388 carrying pYES2-HIK1 in SG/-Ura medium after 48 hrs by CLSI susceptibility test; assay type: functional; conditions: ATCC 201388, 48 h; method in brief: as §3

In the case of `CC[C@H]1O[C@@H](/C(C)=C/[C@H](C)/C=C/[C@H]2[C@@H](C)[C@@H]2/C=C/[C@@H]2O[C@H](CC(=O)O)C[C@H](O)[C@H]2O)CC=C1C`, the Activity (Saccharomyces cerevisiae [1]) is reported as “Active”, the Activity (Saccharomyces cerevisiae [2]) is reported as “inactive” and the Activity (Saccharomyces cerevisiae [3]) is reported as “inactive”.
`CC[C@H]1O[C@@H](/C(C)=C/[C@H](C)/C=C/[C@H]2[C@@H](C)[C@@H]2/C=C/[C@@H]2O[C@H](CC(=O)O)C[C@H](N(C)C)[C@H]2O)CC=C1C` [AMBRUTICIN VS3] was tested, and the MIC90 (Saccharomyces cerevisiae [4]) was over 32 µg/mL, the MIC90 (Saccharomyces cerevisiae [5]) was over 32 µg/mL and the MIC90 (Saccharomyces cerevisiae [6]) was over 32 µg/mL. It also gave an MIC90 (Saccharomyces cerevisiae [7]) of over 32 µg/mL, an MIC90 (Saccharomyces cerevisiae [8]) of over 32 µg/mL and an MIC90 (Saccharomyces cerevisiae [9]) of over 32 µg/mL. For the same molecule, the MIC90 (Saccharomyces cerevisiae [10]) was over 32 µg/mL and the MIC90 (Saccharomyces cerevisiae [11]) was 0.5 µg/mL (≈ 0.997 µM).
`N#Cc1c[nH]cc1-c1cccc2c1OC(F)(F)O2` [FLUDIOXONIL] showed an MIC90 (Saccharomyces cerevisiae [4]) of over 32 µg/mL, an MIC90 (Saccharomyces cerevisiae [5]) of over 32 µg/mL and an MIC90 (Saccharomyces cerevisiae [6]) of over 32 µg/mL. For the same molecule, the MIC90 (Saccharomyces cerevisiae [7]) was over 32 µg/mL, the MIC90 (Saccharomyces cerevisiae [8]) was over 32 µg/mL and the MIC90 (Saccharomyces cerevisiae [9]) was over 32 µg/mL. The MIC90 (Saccharomyces cerevisiae [10]) was over 32 µg/mL and the MIC90 (Saccharomyces cerevisiae [11]) was 2 µg/mL (≈ 8.06 µM).
Work on `C=CC1(C)OC(=O)N(c2cc(Cl)cc(Cl)c2)C1=O` (configuration not stated) [VINCLOZOLIN] yielded an MIC90 (Saccharomyces cerevisiae [4]) of over 32 µg/mL, an MIC90 (Saccharomyces cerevisiae [5]) of over 32 µg/mL and an MIC90 (Saccharomyces cerevisiae [6]) of over 32 µg/mL. For the same molecule, the MIC90 (Saccharomyces cerevisiae [7]) was over 32 µg/mL, the MIC90 (Saccharomyces cerevisiae [8]) was over 32 µg/mL and the MIC90 (Saccharomyces cerevisiae [9]) was over 32 µg/mL. The MIC90 (Saccharomyces cerevisiae [10]) was over 32 µg/mL and the MIC90 (Saccharomyces cerevisiae [11]) was 16 µg/mL (≈ 55.9 µM).
